Test results as given in ChEMBL document CHEMBL4393701, “Appendix A. dithioloquinolinethiones as new potential multitargeted antibacterial and antifungal agents: Synthesis, biological evaluation and molecular docking studies” (2019).
Values after ≈ are worked out from the molar mass of the structure shown.

What was measured:
Aspergillus fumigatus [1] = assay: Antifungal activity against Aspergillus fumigatus ATCC 1022 after 72 hrs by microdilution technique; type: functional; details: ATCC 1022, 72 h
Summary of the method: (§1)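 Spores were washed off malt agar with 0.85% saline containing 0.1% Tween 80 and adjusted to about 1.0×10^5 per well. Compounds in 5% DMSO were serially diluted (0.001-1.0 mg/ml) in malt broth with inoculum. Plates were shaken at 160 rpm for 72 h at 28 °C. MIC is the lowest concentration without visible growth under a binocular microscope. Three independent experiments in duplicate.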

Trichoderma viride [2] = assay: Antifungal activity against Trichoderma viride IAM 5061 after 72 hrs by microdilution technique; type: functional; details: IAM 5061, 72 h; summary of the method: as §1
Pseudomonas aeruginosa [3] = assay: Antibacterial activity against Pseudomonas aeruginosa ATCC 27853 after 24 hrs by iodonitrotetrazolium chloride dye based microdilution method; type: functional; details: ATCC 27853, 24 h
Summary of the method: (§2)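 Fresh overnight cultures adjusted spectrophotometrically to 1×10^5 CFU/mL, giving 1.0×10^4 CFU per well in tryptic soy broth. Compounds were dissolved in 5% DMSO and tested at 0.001-1.0 mg/ml by serial dilution; 5% DMSO was the negative control. After 24 h at 37 °C, 0.2 mg/mL INT solution was added for 30 min at 37 °C and OD read at 655 nm. MIC is the lowest concentration giving significant growth inhibition versus the positive control. Duplicates, repeated three times.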

Staphylococcus aureus [4] = assay: Bactericidal activity against Staphylococcus aureus ATCC 6538 incubated for 24 hrs followed by re-plating on tryptic soy broth; type: functional; details: ATCC 6538, 24 h
Summary of the method: (§3)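 Bacteria were grown in tryptic soy broth, 1.0×10^4 CFU per well, with compounds in 5% DMSO at 0.001-1.0 mg/ml for 24 h at 37 °C. Then 10 µL was subcultured into fresh TSB. MBC is the lowest concentration showing no growth after subculture, taken as 99.5% kill of the original inoculum. Duplicates, repeated three times.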

Aspergillus versicolor [5] = assay: Antifungal activity against Aspergillus versicolor ATCC 11730 after 72 hrs by microdilution method; type: functional; details: ATCC 11730, 72 h; summary of the method: as §1
Aspergillus versicolor [6] = assay: Fungicidal activity against Aspergillus versicolor ATCC 11730 incubated for 72 hrs followed by sub-culturing on broth malt medium and measured after 72 hrs; type: functional; details: ATCC 11730, 72 h
Summary of the method: (§4)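 After 72 h exposure in malt broth, 2 µL from test wells was subcultured into wells holding 100 µL broth and incubated a further 72 h at 28 °C. MFC is the lowest concentration with no visible growth, taken as 99.5% kill of the original inoculum. Three independent experiments in duplicate.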

[7] = Antifungal activity against Penicillium funiculosum ATCC 36839 after 72 hrs by microdilution technique; type: functional; details: Talaromyces pinophilus, ATCC 36839, 72 h; summary of the method: as §1
Aspergillus fumigatus [8] = assay: Fungicidal activity against Aspergillus fumigatus ATCC 1022 incubated for 72 hrs followed by sub-culturing on broth malt medium and measured after 72 hrs; type: functional; details: ATCC 1022, 72 h; summary of the method: as §4
Penicillium cyclopium [9] = assay: Antifungal activity against Penicillium verrucosum var. cyclopium food isolate after 72 hrs by microdilution technique; type: functional; summary of the method: as §1
Enterobacter cloacae [10] = assay: Antibacterial activity against Enterobacter cloacae clinical isolate after 24 hrs by iodonitrotetrazolium chloride dye based microdilution method; type: functional; summary of the method: as §2
Penicillium ochrochloron [11] = assay: Fungicidal activity against Penicillium ochrochloron ATCC 9112 incubated for 72 hrs followed by sub-culturing on broth malt medium and measured after 72 hrs; type: functional; details: ATCC 9112, 72 h; summary of the method: as §4
Bacillus cereus [12] = assay: Bactericidal activity against Bacillus cereus clinical isolate incubated for 24 hrs followed by re-plating on tryptic soy broth; type: functional; summary of the method: as §3
Penicillium cyclopium [13] = assay: Fungicidal activity against Penicillium verrucosum var. cyclopium food isolate incubated for 72 hrs followed by sub-culturing on broth malt medium and measured after 72 hrs; type: functional; summary of the method: as §4
Micrococcus flavus [14] = assay: Antibacterial activity against Micrococcus flavus ATCC 10240 after 24 hrs by iodonitrotetrazolium chloride dye based microdilution method; type: functional; details: ATCC 10240, 24 h; summary of the method: as §2
Aspergillus ochraceus [15] = assay: Fungicidal activity against Aspergillus ochraceus ATCC 12066 incubated for 72 hrs followed by sub-culturing on broth malt medium and measured after 72 hrs; type: functional; details: ATCC 12066, 72 h; summary of the method: as §4
Aspergillus niger [16] = assay: Fungicidal activity against Aspergillus niger ATCC 6275 incubated for 72 hrs followed by sub-culturing on broth malt medium and measured after 72 hrs; type: functional; details: ATCC 6275, 72 h; summary of the method: as §4
Escherichia coli [17] = assay: Antibacterial activity against Escherichia coli ATCC 35210 after 24 hrs by iodonitrotetrazolium chloride dye based microdilution method; type: functional; details: ATCC 35210, 24 h; summary of the method: as §2
Salmonella typhimurium [18] = assay: Bactericidal activity against Salmonella typhimurium ATCC 13311 incubated for 24 hrs followed by re-plating on tryptic soy broth; type: functional, Salmonella enterica subsp. enterica serovar Typhimurium; details: Salmonella enterica, ATCC 13311, 24 h; summary of the method: as §3
Escherichia coli [19] = assay: Bactericidal activity against Escherichia coli ATCC 35210 incubated for 24 hrs followed by re-plating on tryptic soy broth; type: functional; details: ATCC 35210, 24 h; summary of the method: as §3
Micrococcus flavus [20] = assay: Bactericidal activity against Micrococcus flavus ATCC 10240 incubated for 24 hrs followed by re-plating on tryptic soy broth; type: functional; details: ATCC 10240, 24 h; summary of the method: as §3
Pseudomonas aeruginosa [21] = assay: Bactericidal activity against Pseudomonas aeruginosa ATCC 27853 incubated for 24 hrs followed by re-plating on tryptic soy broth; type: functional; details: ATCC 27853, 24 h; summary of the method: as §3
Listeria monocytogenes [22] = assay: Bactericidal activity against Listeria monocytogenes NCTC 7973 incubated for 24 hrs followed by re-plating on tryptic soy broth; type: functional; details: NCTC 7973, 24 h; summary of the method: as §3
Enterobacter cloacae [23] = assay: Bactericidal activity against Enterobacter cloacae incubated for 24 hrs followed by re-plating on tryptic soy broth; type: functional; summary of the method: as §3
Salmonella typhimurium [24] = assay: Antibacterial activity against Salmonella typhimurium ATCC 13311 after 24 hrs by iodonitrotetrazolium chloride dye based microdilution method; type: functional, Salmonella enterica subsp. enterica serovar Typhimurium; details: Salmonella enterica, ATCC 13311, 24 h; summary of the method: as §2
Aspergillus niger [25] = assay: Antifungal activity against Aspergillus niger ATCC 6275 after 72 hrs by microdilution technique; type: functional; details: ATCC 6275, 72 h; summary of the method: as §1
Aspergillus ochraceus [26] = assay: Antifungal activity against Aspergillus ochraceus ATCC 12066 after 72 hrs by microdilution technique; type: functional; details: ATCC 12066, 72 h; summary of the method: as §1
[27] = Fungicidal activity against Penicillium funiculosum ATCC 36839 incubated for 72 hrs followed by sub-culturing on broth malt medium and measured after 72 hrs; type: functional; details: Talaromyces pinophilus, ATCC 36839, 72 h; summary of the method: as §4
Trichoderma viride [28] = assay: Fungicidal activity against Trichoderma viride IAM 5061 incubated for 72 hrs followed by sub-culturing on broth malt medium and measured after 72 hrs; type: functional; details: IAM 5061, 72 h; summary of the method: as §4
Penicillium ochrochloron [29] = assay: Antifungal activity against Penicillium ochrochloron ATCC 9112 after 72 hrs by microdilution technique; type: functional; details: ATCC 9112, 72 h; summary of the method: as §1
Staphylococcus aureus [30] = assay: Antibacterial activity against Staphylococcus aureus ATCC 6538 after 24 hrs by iodonitrotetrazolium chloride dye based microdilution method; type: functional; details: ATCC 6538, 24 h; summary of the method: as §2
Bacillus cereus [31] = assay: Antibacterial activity against Bacillus cereus clinical isolate after 24 hrs by iodonitrotetrazolium chloride dye based microdilution assay; type: functional; summary of the method: as §2
Listeria monocytogenes [32] = assay: Antibacterial activity against Listeria monocytogenes NCTC 7973 after 24 hrs by iodonitrotetrazolium chloride dye based microdilution method; type: functional; details: NCTC 7973, 24 h; summary of the method: as §2

Row | SMILES | MIC (Aspergillus fumigatus [1]) [×10⁻² mM] | MIC (Trichoderma viride [2]) [×10⁻² mM] | MIC (Pseudomonas aeruginosa [3]) [µM] | MBC (Staphylococcus aureus [4]) [µM] | MIC (Aspergillus versicolor [5]) [×10⁻² mM] | MFC (Aspergillus versicolor [6]) [×10⁻² mM] | MIC [7] [×10⁻² mM] | MFC (Aspergillus fumigatus [8]) [×10⁻² mM] | MIC (Penicillium cyclopium [9]) [×10⁻² mM] | MIC (Enterobacter cloacae [10]) [µM] | MFC (Penicillium ochrochloron [11]) [×10⁻² mM] | MBC (Bacillus cereus [12]) [µM] | MFC (Penicillium cyclopium [13]) [×10⁻² mM] | MIC (Micrococcus flavus [14]) [µM] | MFC (Aspergillus ochraceus [15]) [×10⁻² mM] | MFC (Aspergillus niger [16]) [×10⁻² mM] | MIC (Escherichia coli [17]) [µM] | MBC (Salmonella typhimurium [18]) [µM] | MBC (Escherichia coli [19]) [µM] | MBC (Micrococcus flavus [20]) [µM] | further results
1 | CCOc1ccc2c(c1)-c1c(ssc1=S)C(C)(C)N2C(=O)c1ccc(Cl)c([N+](=O)[O-])c1 | 4.46 | 1.22 | 30.4 (≈ 15 µg/mL) | 60.9 (≈ 30 µg/mL) | 12.2 | 24.3 | 3.04 | 12.2 | 24.3 | 30.4 (≈ 15 µg/mL) | 1.62 | 60.9 (≈ 30 µg/mL) | 48.7 | 30.4 (≈ 15 µg/mL) | 3.04 | 6.09 | 30.4 (≈ 15 µg/mL) | 60.9 (≈ 30 µg/mL) | 60.9 (≈ 30 µg/mL) | 60.9 (≈ 30 µg/mL) | MBC (Pseudomonas aeruginosa [21]): 60.9 µM (≈ 30 µg/mL); MBC (Listeria monocytogenes [22]): 60.9 µM (≈ 30 µg/mL); MBC (Enterobacter cloacae [23]): 60.9 µM (≈ 30 µg/mL); MIC (Salmonella typhimurium [24]): 30.4 µM (≈ 15 µg/mL); MIC (Aspergillus niger [25]): 2.23 ×10⁻² mM; MIC (Aspergillus ochraceus [26]): 1.62 ×10⁻² mM; MFC [27]: 6.09 ×10⁻² mM; MFC (Trichoderma viride [28]): 1.62 ×10⁻² mM; MIC (Penicillium ochrochloron [29]): 1.22 ×10⁻² mM; MIC (Staphylococcus aureus [30]): 30.4 µM (≈ 15 µg/mL); MIC (Bacillus cereus [31]): 30.4 µM (≈ 15 µg/mL); MIC (Listeria monocytogenes [32]): 30.4 µM (≈ 15 µg/mL)
2 | CC1(C)c2ssc(=S)c2-c2cccc3c2N1C(=O)/C3=N/NC(N)=S | 7.64 | 1.52 | 38.2 (≈ 15 µg/mL) | 76.4 (≈ 30 µg/mL) | 11.5 | 30.6 | 11.5 | 15.2 | 11.5 | 38.2 (≈ 15 µg/mL) | 7.64 | 76.4 (≈ 30 µg/mL) | 30.6 | 38.2 (≈ 15 µg/mL) | 30.6 | 30.6 | 38.2 (≈ 15 µg/mL) | 76.4 (≈ 30 µg/mL) | 76.4 (≈ 30 µg/mL) | 76.4 (≈ 30 µg/mL) | MBC (Pseudomonas aeruginosa [21]): 76.4 µM (≈ 30 µg/mL); MBC (Listeria monocytogenes [22]): 76.4 µM (≈ 30 µg/mL); MBC (Enterobacter cloacae [23]): 76.4 µM (≈ 30 µg/mL); MIC (Salmonella typhimurium [24]): 38.2 µM (≈ 15 µg/mL); MIC (Aspergillus niger [25]): 15.2 ×10⁻² mM; MIC (Aspergillus ochraceus [26]): 15.2 ×10⁻² mM; MFC [27]: 30.6 ×10⁻² mM; MFC (Trichoderma viride [28]): 3.82 ×10⁻² mM; MIC (Penicillium ochrochloron [29]): 3.82 ×10⁻² mM; MIC (Staphylococcus aureus [30]): 38.2 µM (≈ 15 µg/mL); MIC (Bacillus cereus [31]): 38.2 µM (≈ 15 µg/mL); MIC (Listeria monocytogenes [32]): 38.2 µM (≈ 15 µg/mL)
3 | Cc1ccc2c(c1)-c1c(ssc1=S)C(C)(C)N2C(=O)c1cccnc1 | 7.8 | 1.04 | 0.3 (≈ 0.115 µg/mL) | 0.6 (≈ 0.231 µg/mL) | 7.8 | 15.6 | 15.6 | 15.6 | 7.8 | 0.3 (≈ 0.115 µg/mL) | 15.6 | 0.6 (≈ 0.231 µg/mL) | 15.6 | 12.1 (≈ 4.65 µg/mL) | 31.2 | 7.8 | 12.1 (≈ 4.65 µg/mL) | 0.6 (≈ 0.231 µg/mL) | 0.6 (≈ 0.231 µg/mL) | 0.6 (≈ 0.231 µg/mL) | MBC (Pseudomonas aeruginosa [21]): 0.6 µM (≈ 0.231 µg/mL); MBC (Listeria monocytogenes [22]): 0.6 µM (≈ 0.231 µg/mL); MBC (Enterobacter cloacae [23]): 0.6 µM (≈ 0.231 µg/mL); MIC (Salmonella typhimurium [24]): 0.3 µM (≈ 0.115 µg/mL); MIC (Aspergillus niger [25]): 1.56 ×10⁻² mM; MIC (Aspergillus ochraceus [26]): 14.6 ×10⁻² mM; MFC [27]: 31.2 ×10⁻² mM; MFC (Trichoderma viride [28]): 2.08 ×10⁻² mM; MIC (Penicillium ochrochloron [29]): 7.8 ×10⁻² mM; MIC (Staphylococcus aureus [30]): 0.3 µM (≈ 0.115 µg/mL); MIC (Bacillus cereus [31]): 12.1 µM (≈ 4.65 µg/mL); MIC (Listeria monocytogenes [32]): 0.3 µM (≈ 0.115 µg/mL)
